Bioassay records (PubChem BioAssay)
This is a sample that favours compounds with a hit; in the whole collection about 2.6% have one here.
SR-BI DiI-HDL act – activators of SR-BI mediated HDL lipid uptake; CHO ldlA[mSR-BI] cells, DiI-HDL uptake fluorescence, 3 h; 100 = double the neutral-control signal; activation, % at 12.5 µM; 320,000 compounds, 0.096% hits; AID 504775;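 active = mean replicate activation of at least 60% and every replicate at or above 60%; inconclusive = mean or all-replicate condition met, but not both; inactive = mean below 60% and not all replicates reaching 60%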;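 note: 0% = median plate neutral-control signal and 100% = twice that signal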
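Test system: SR-BI-overexpressing, LDLR-lacking CHO cells; Also added: labelled HDL, 10 µg/mL; Measured by: bottom-read cell fluorescence after medium removal, ex 550/em 595 nm; Timing: 3 h uptake period with compound, 37 °C; Buffer or medium: F12, 0.5% BSA, 25 mM HEPES; Doses: single compound concentration, delivered by pin transfer.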
PvdQ inh – P. aeruginosa PvdQ acylase inhibition | purified PvdQ acylase, fluorescence plate reader | inhibition, % at 10 µM | 340,000 compounds, 0.063% hits; in the data active = inhibition above about 30%, passing the limit was not always enough; inconclusive = no clear call, values can overlap the other calls;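 note: 0% = vehicle neutral wells and 100% = reference inhibitor wells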
SR-BI HDL uptake – mouse SR-BI HDL lipid transfer inhibition | Q61009 | ldlA[mSR-BI] CHO cells, DiI-HDL uptake fluorescence, 3 h | inhibition, % at 12.5 µM | 320,000 compounds, 0.96% hits | AID 488896;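 active = mean replicate inhibition of at least 70% and a set share of replicates each scoring 70 or more; inconclusive = meets just one of the two criteria; inactive = fails both criteria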;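 note: 0% = median of neutral control wells and 100% = median of positive control wells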
Target sequence (Q61009 whole entry, looked up): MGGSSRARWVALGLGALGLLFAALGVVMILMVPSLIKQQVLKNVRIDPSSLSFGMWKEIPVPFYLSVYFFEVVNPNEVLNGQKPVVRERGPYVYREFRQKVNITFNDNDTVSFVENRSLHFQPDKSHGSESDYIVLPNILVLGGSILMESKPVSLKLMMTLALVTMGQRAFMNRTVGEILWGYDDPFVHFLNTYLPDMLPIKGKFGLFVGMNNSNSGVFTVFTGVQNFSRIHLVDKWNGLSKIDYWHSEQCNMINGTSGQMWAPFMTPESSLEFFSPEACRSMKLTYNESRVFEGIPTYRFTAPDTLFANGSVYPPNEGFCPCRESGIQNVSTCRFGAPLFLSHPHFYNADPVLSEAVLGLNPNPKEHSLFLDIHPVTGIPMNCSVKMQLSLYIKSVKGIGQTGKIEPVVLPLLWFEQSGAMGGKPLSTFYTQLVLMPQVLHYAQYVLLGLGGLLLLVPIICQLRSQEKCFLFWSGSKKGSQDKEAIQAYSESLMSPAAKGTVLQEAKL
dFosB act – enhances mouse delta FosB homodimer DNA binding; P13346; purified delta FosB, TAMRA-CDK5 oligo fluorescence polarization; percent of positive-control signal above neutral wells; activation, % at 25 µM; 340,000 compounds, 0.99% hits; AID 493131;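 active = mean activation above about 17%, with every replicate also reaching it, limit read from the data, passing the limit was not always enough; inconclusive = only one of the two conditions met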
rRNA inh HTS – inhibits bacterial ribosomal RNA function over humanized ribosomes. AID 720706. E. coli WT GFP vs humanized-ribosome RFP mutants, fluorescence, 24 h; stronger effect = lower value; DMSO median 0, no signal -100. GFP signal change (wild-type ribosome), % (test concentration not listed). 350,000 compounds, 1.6% hits;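 active = significant combined selectivity score with lowered wild-type GFP, culture density cut under 30%, mutant RFP and density less affected; inactive = any of these conditions unmet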
Xi reactivation – X-chromosome reactivation activator. XiGFP mouse fibroblasts, % GFP-positive cells imaging, 3 d; cells co-treated with 5-aza-dC sensitizer; scaled so ellipticine positive control = 100%. activation, % at 7.58 µM. 360,000 compounds, 0.055% hits;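 active = mean normalized replicate activation at least 10% and every replicate at or above 10%; inconclusive = only one of the two criteria met; inactive = mean below 10% and not all replicates reach 10%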;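 note: 0% = median of on-plate neutral control wells and 100% = ellipticine 6 µM median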
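Material: SV40-immortalized XiGFP fibroblast cells, line 68-5-11 | Buffer or medium: DMEM containing 5-aza-dC | Dosing: One concentration, pinned | Times: 3 d treatment, 15 min room-temperature fixation | Controls: Ellipticine 6 µM positive control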
AID977621 – wild-type E. coli growth inhibition versus H69 humanized strain – H69 mutant RFP, wild-type GFP, cherry-pick, dose response; shares compounds with rRNA inh HTS; activity change, negative = inhibition at 50 µM; fluorescence, 24 h; 1,900 tested, under 10 active; AID 977621;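 active = Wild-type ribosome reporter drop at least double the humanized mutant ribosome reporter drop, growth loss under a set limit; inconclusive = no clear call, values can overlap the other calls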;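 note: wild-type GFP and H69 mutant RFP strains grown together 50/50 in each well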
AID977628 – E. coli growth inhibition, wild-type GFP versus h24 humanized RFP strain, dose response, h24 mutant RFP vs wild-type GFP, cherry-pick | activity change, negative = inhibition at 50 µM | AID 977628 | shares compounds with rRNA inh HTS | 1,900 tested, under 10 active | E. coli WT GFP strain growth, fluorescence, 24 h;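 active = compound lowering the normal-ribosome reporter at least twice as much as the humanized-ribosome reporter, growth loss under a set limit; inconclusive = no clear call, values can overlap the other calls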;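 note: wild-type GFP and h24 humanized RFP strains co-cultured 1 to 1 per well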
* = called active by the depositor.

Screening Cc1ccc(-c2cc(-c3ccc(C)cc3)[n+](-c3ccc(C(=O)[O-])cc3)c(-c3ccc(C)cc3)c2)cc1 returned SR-BI DiI-HDL act 2.5, PvdQ inh 8.9, SR-BI HDL uptake -2.5, dFosB act 2.6, rRNA inh HTS -21.4*, Xi reactivation 0.0 and AID977628 inconclusive.
Cc1nc2ccc(Br)cc2c(=O)n1-c1ccc([N+](=O)[O-])c(C(F)(F)F)c1 was read as SR-BI DiI-HDL act -24.3, PvdQ inh 4.5, SR-BI HDL uptake 24.3, dFosB act 2.1, rRNA inh HTS -19.3*, Xi reactivation 0.0, AID977621 -10.3 and AID977628 -7.66.
O=S(=O)(c1cccc(C(F)(F)F)c1)N1Cc2ccccc2-n2nncc2C1 was read as rRNA inh HTS -23.8 and Xi reactivation 0.2.
Nc1c(C(=O)NCCN2CCOCC2)c2nc3ccccc3nc2n1Cc1ccccc1 was read as SR-BI DiI-HDL act 13.5, PvdQ inh -16.1, SR-BI HDL uptake -13.5, dFosB act 1.5, rRNA inh HTS -35.8*, Xi reactivation 0.0 and AID977628 inconclusive.
CCC(=O)N1CC(=O)Nc2ccc(F)cc2C1c1ccccc1 (configuration not stated) was read as SR-BI DiI-HDL act 14.8, PvdQ inh -15.8, SR-BI HDL uptake -14.8, dFosB act -6.6, rRNA inh HTS 11.8 and Xi reactivation -0.1.
`Cc1ccc(-c2cc(-c3ccc(C)cc3)[n+](-c3ccccc3)c(-c3ccc(C)cc3)c2)cc1` gave SR-BI DiI-HDL act -1.9, PvdQ inh -7.2, SR-BI HDL uptake 1.9 and dFosB act -7.5.
Screening CSc1ncc(CN2CCCC(C(=O)c3cccc(Cl)c3)C2)cn1 (configuration not stated) returned SR-BI DiI-HDL act 9.5, PvdQ inh -9.8, SR-BI HDL uptake -9.5, dFosB act -11.3, rRNA inh HTS -20.9*, Xi reactivation 0.1, AID977621 -2.33 and AID977628 -7.57.
COc1ccccc1C(=O)Nc1ccc2c(c1)CC1(C(=O)N(C)C(=O)N(C)C1=O)C1CCCN21 (configuration not stated) was read as SR-BI DiI-HDL act -14.2, PvdQ inh -1.5, SR-BI HDL uptake 14.2, dFosB act -3.5, rRNA inh HTS 0.3 and Xi reactivation 0.0.
`Nc1c(C(=O)NCCc2ccccc2)c2nc3ccccc3nc2n1CCN1CCOCC1` gave SR-BI DiI-HDL act 5.1, PvdQ inh -7.2, SR-BI HDL uptake -5.1 and dFosB act -1.2.
